# Screening results as filed in PubChem BioAssay.
# T cruzi inh: blocks replication of Trypanosoma cruzi; T. cruzi beta-gal in NIH3T3, luminescence, 90 h; inhibition, % (test concentration not listed); 1.4% of 300,000 active;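 active means mean inhibition across valid replicates above about 55%, limit read from the data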;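 further: signal also drops with host cell toxicity which is not excluded here; higher percent means less beta-gal luminescence so fewer parasites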
#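 Read-out: Parasite load inhibition, % | Test system: Mouse NIH/3T3 fibroblasts infected with β-gal-expressing T. cruzi Tulahuen C4 | Amount: 5,000 cells/well | Medium: DMEM, 2% fetal bovine serum | Signal: GalScreen β-gal luminescence, detergent lysis, 60 min | Timing: 3 h attach, ≥90 h co-culture | Also added: Tulahuen C4 trypomastigotes, 5000/well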
# L major viab: Leishmania major promastigote growth inhibition; Leishmania major promastigotes, resazurin fluorescence viability; inhibition, % at 10 µM; 9% of 200,000 active; in the data active means inhibition above about 50%;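 further: promastigotes grown with compound for 44 hours at 28 °C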
# UPR XBP1 act: adaptive UPR (XBP1) activation | CHO-XBP1 luciferase reporter, IRE1-XBP1 UPR activation, luminescence; percent of tunicamycin response, DMSO as zero | activation, % at 20 µM | 0.33% of 330,000 active | AID 463104;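 active means versus positive control, 20 µM dose yields 30% or more activation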
#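 Material: CHO-XBP1 cells stably carrying IRE1-XBP1-driven luciferase reporter | Medium: F12 with 10% serum | Compound dosing: 20 µM single concentration, DMSO 1% | Incubation: Overnight seeding at 37 °C, 6 h compound treatment at 37 °C | Detection: Steady-Glo luminescence read | Read-out basis: % activation of reporter signal versus tunicamycin and DMSO controls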
# UPR CHOP act: apoptotic UPR (CHOP) activation | AID 449763 | 0.34% of 330,000 active | activation, % at 10 µM | CHO-CHOP luciferase reporter, luminescence; percent of tunicamycin response over DMSO baseline;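 active means at 10 µM dose, activation of 40% or more, normalized to positive control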
#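 Assay system: CHO cells with stable CHOP pathway luciferase reporter; Buffer or medium: F12 plus 10% serum; Times: 16-18 h cell attachment, then 6 h compound exposure, 37 °C; Signal: luciferase luminescence; Read-out basis: percent activation relative to tunicamycin control; Control set: tunicamycin high control, DMSO low control.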
# CHOP inh: inhibitors of CHOP induction in ER stress response; CHO-K1 CHOP-promoter luciferase, tunicamycin-induced, 15-18 h; inhibition, % at 10 µM; 3.8% of 220,000 active;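 active means compounds that reduced the stress-induced luciferase reporter signal by more than about 70% of percent inhibition, limit read from the data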
# Dynein transport: dynein cargo transport inhibition | z-score, hits read low | 0.47% of 220,000 active | 3617.4 mouse cells, GR-EGFP nuclear translocation imaging; test concentration mostly 20 µM; stimulated with dexamethasone, 1 µM; hits give low values;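 active means plate z-score of nuclear minus cytoplasmic receptor signal below a set negative limit, without overly bright fluorescence or cell loss, cut at about -3.5 in these data, passing the limit was not always enough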;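 further: z-score of nuclear minus cytoplasmic ring GR-EGFP intensity difference per well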
#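 Medium: Induction medium lacking tetracycline, stripped serum | Probe or stimulus: 1.0 µM final dexamethasone stimulus | Schedule: 48 h induction, then 1 h compound, then 30 min agonist, 37 °C | Signal: Automated 10x imaging of fixed Hoechst-stained cells | Evaluation: Per-cell GR-EGFP intensity, nucleus versus surrounding cytoplasmic ring, well-averaged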
# A number is an active result; . = inactive; / = not tested or not shown. This excerpt belongs to a sample that is enriched for hits.
SMILES,T cruzi inh,L major viab,UPR XBP1 act,UPR CHOP act,CHOP inh,Dynein transport
O=C(NC(=S)N1CCCc2ccccc21)c1ccccc1,.,.,.,.,.,.
Cc1cc(NCCCN(C)C)n2nc(-c3cccs3)cc2n1,.,77,.,.,.,.
CC(C)COC(=O)N(C)c1ccc(C(O)(C(F)(F)F)C(F)(F)F)cc1,.,100,.,.,93,.
O=C(NCc1nc2ccccc2[nH]1)c1ccc(Cl)c(S(=O)(=O)N2CCCC2)c1,.,.,.,.,.,.
Cc1cccc(-n2c(=O)c3ccccc3n3c(=S)[nH]nc23)c1C,.,/,.,.,/,/
COc1ccc(C2C3=C(CC(C)(C)CC3=O)Oc3ncn(Cc4ccccc4)c(=N)c32)cc1 (stereo not drawn),.,63,.,.,.,.
CCCCn1c(NC(=O)c2ccc(F)cc2)c(C#N)c2nc3ccccc3nc21,.,/,96,.,/,/
O=C(NCCS(=O)(=O)N1CCCCC1)c1ccc2c(c1)OCO2,.,/,.,.,/,/
O=C(CN1CCOCC1)N1CCN(c2nnc(-c3ccccc3)c3ccccc23)CC1,.,.,.,.,.,.
CCc1ccc(CNCc2ccc(OCC(O)CN(C)Cc3ccccc3)cc2)nc1 (stereo not drawn),.,85.5,.,.,.,.
CN1CCN(/N=C/c2ccc(N(C)c3ccccc3)cc2)CC1,.,83,.,.,.,.
COc1ccc(NS(=O)(=O)c2ccc(N3CCOCC3)c(N)c2)cc1,/,/,.,.,/,/
O=C(N/N=C/c1cc(Br)ccc1O)c1cccc(N2CCCC2=O)c1,.,99.6,.,.,.,.
CCCCC(=O)NC(c1ccc(OC)c(OC)c1)c1c(O)ccc2ccccc12 (stereo not drawn),.,100,.,.,.,.
O=C(c1ccco1)N1CCN(Cc2nc(Cc3ccccc3)no2)CC1,.,.,.,.,.,.
CCN(CC)S(=O)(=O)c1ccc2[nH]cc(C(=O)NCCC3=CCCCC3)c(=O)c2c1,.,81.2,.,.,.,.
NC1=NC[C@H](Cc2ccc(O)cc2)N1CCCCC1CCCCC1,60,/,.,.,.,.
COc1ccc(-c2cc(C(=O)Nc3c(F)cc(F)cc3Br)no2)cc1,.,/,.,.,/,/
Cc1cc(C)c2nc(N(CCCN(C)C)C(=O)c3ccc(S(=O)(=O)N4CC(C)OC(C)C4)cc3)sc2c1 (stereo not drawn),59.5,/,.,.,/,/
O=C(NC1CCCCC1)C1CC(=O)N(CCc2ccc(F)cc2)C1 (stereo not drawn),.,/,.,.,/,/
CC(C)N(C(=O)[C@H]1C[C@H](CC(=O)NCCc2ccccn2)C(=O)N2CCc3c([nH]c4cc(CCC(=O)N(C)C)ccc34)[C@]12C)C(C)C,/,/,.,.,/,/
COc1cccc(CNC(=O)c2ccc(C)c(S(=O)(=O)N3CCCCC3)c2)c1,.,/,.,.,/,/
c1ccc(-c2n[nH]c(-c3ccccc3)c2-c2nc3ccccc3[nH]2)cc1,.,92.1,.,.,.,.
Cc1cc(C)n(-c2ccc3cccc(NS(C)(=O)=O)c3n2)n1,59.6,.,.,.,74.2,.
CC1CC(O)(Cc2ccccc2)C(C)CN1C (stereo not drawn),.,.,.,.,.,.
SMILES,T cruzi inh,L major viab,UPR XBP1 act,UPR CHOP act,CHOP inh,Dynein transport
COc1ccc(S(=O)(=O)N(C(=O)c2ccco2)c2cc3sc(=O)oc3c3ccccc23)cc1,.,99,.,.,85,.
O=c1[nH]c(CN(CCO)CCO)nc2c1C1(CCCCC1)Cc1ccccc1-2,.,.,.,.,.,.
O=C(CSc1nnc(CNC(=O)c2cccs2)o1)Nc1ccc(F)cc1F,.,/,.,.,/,/
COc1ccc(C(CNC(=O)CN2C(=O)NC3(CCCC3)C2=O)N(C)C)cc1 (stereo not drawn),.,/,.,.,/,/
CN1CCN(c2ccc(NC(=O)c3ccc(-c4ccc(Br)cc4)o3)cc2)CC1,57.7,99.2,.,.,.,.
CN(C)CCNc1ncnc2c1sc1nc(N3CCOCC3)c3c(c12)CC(C)(C)SC3,.,101,.,.,.,.
C#CCOCCOCCOCCNc1nc(N2CCN(C(=O)CCCCCCCCCCNC(=O)[C@H](CCCCN)n3cc(C[C@@H](C)CC)nn3)CC2)nc(N2CCN(C(=O)CCCCCCCCCCNC(=O)[C@H](CCCCN)n3cc(C[C@@H](C)CC)nn3)CC2)n1,55,/,/,/,/,/
